According to ChEMBL document CHEMBL3632540, “Ynamide Click chemistry in development of triazole VEGFR2 TK modulators” (Eur J Med Chem, 2015):

Columns and labels:
[1] = Cytotoxicity against human Mahlavu cells incubated for 72 hrs by SRB assay; type: functional, cell-based
How it was run: (§1)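 HCC lines kept in DMEM with 10% FBS, L-glutamine, nonessential amino acids and penicillin/streptomycin at 37 °C, 5% CO2, STR-authenticated. Seeded at 2000 cells/well (Huh7) or 1000 cells/well (Mahlavu); serial dilutions added 24 h later, DMSO control. After 72 h, TCA-fixed, SRB-stained, dye solubilized in 10 mM Tris base, A515 read. Triplicates, normalized to DMSO.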

[2] = Cytotoxicity against human HuH7 cells incubated for 72 hrs by SRB assay; type: functional, cell-based, Huh-7; how it was run: as §1
[3] = target: Vascular endothelial growth factor receptor 2 (Homo sapiens, UniProt P35968); test: Inhibition of GST-tagged human recombinant VEGFR2 kinase expressed in Sf9 insect cells by radiometric protein kinase assay
How it was run: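 Human VEGFR2 kinase made as GST fusion in Sf9 cells, purified on GSH-agarose, purity checked by SDS-PAGE/silver stain, identity confirmed by mass spectrometry.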

[4] = Homo sapiens, Huh-7, 72 h, read-out: IC50

Sequence of Vascular endothelial growth factor receptor 2 (P35968 whole entry, the tested form may be a part): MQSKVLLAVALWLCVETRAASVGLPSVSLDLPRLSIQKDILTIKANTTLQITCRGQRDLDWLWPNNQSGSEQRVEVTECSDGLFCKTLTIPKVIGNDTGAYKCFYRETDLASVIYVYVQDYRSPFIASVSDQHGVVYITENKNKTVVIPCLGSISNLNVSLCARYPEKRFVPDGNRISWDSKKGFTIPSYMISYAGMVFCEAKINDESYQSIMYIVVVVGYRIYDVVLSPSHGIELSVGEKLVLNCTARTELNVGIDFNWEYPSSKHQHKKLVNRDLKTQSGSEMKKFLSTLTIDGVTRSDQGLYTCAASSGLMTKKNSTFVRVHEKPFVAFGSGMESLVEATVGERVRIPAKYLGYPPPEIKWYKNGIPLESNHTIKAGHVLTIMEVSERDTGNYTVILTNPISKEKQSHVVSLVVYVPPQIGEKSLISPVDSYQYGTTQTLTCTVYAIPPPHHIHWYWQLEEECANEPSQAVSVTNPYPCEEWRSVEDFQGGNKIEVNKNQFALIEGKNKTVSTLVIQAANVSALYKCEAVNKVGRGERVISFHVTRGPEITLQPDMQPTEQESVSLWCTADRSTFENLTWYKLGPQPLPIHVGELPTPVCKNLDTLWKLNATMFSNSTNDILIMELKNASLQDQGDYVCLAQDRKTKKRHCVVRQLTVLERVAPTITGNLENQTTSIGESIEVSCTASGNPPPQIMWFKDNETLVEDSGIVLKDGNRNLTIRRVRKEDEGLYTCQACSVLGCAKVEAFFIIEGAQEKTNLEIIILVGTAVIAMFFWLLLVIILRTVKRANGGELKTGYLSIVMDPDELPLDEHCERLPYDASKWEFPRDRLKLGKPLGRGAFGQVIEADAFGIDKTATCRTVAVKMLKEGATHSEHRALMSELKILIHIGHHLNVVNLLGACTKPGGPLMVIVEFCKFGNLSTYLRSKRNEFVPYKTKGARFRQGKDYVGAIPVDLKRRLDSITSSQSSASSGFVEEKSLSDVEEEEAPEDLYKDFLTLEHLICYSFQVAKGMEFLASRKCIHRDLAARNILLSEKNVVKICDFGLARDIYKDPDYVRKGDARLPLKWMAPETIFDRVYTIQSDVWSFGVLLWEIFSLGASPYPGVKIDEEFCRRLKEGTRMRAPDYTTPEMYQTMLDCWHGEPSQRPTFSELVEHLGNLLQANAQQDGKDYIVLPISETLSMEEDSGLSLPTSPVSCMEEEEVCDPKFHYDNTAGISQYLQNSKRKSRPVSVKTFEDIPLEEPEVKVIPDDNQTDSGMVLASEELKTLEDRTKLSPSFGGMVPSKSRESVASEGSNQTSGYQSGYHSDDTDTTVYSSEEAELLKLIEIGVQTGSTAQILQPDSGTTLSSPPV

Compound	IC50 ([3]; read-out: IC50)	IC50 ([3]; sf9)	IC50 [1]	IC50 [2, 4]	IC50 ([2]; huh-7)
CCS(=O)(=O)c1ccc(OC)c(Nc2cn(-c3ccc(O)c(-c4cc[nH]c4)c3)nn2)c1	40.1 µM	–	11.9 µM	18.6 µM	–
CCS(=O)(=O)c1ccc(OC)c(Nc2cn(-c3cccc(-c4ccccn4)c3)nn2)c1	42 µM	–	–	–	–
CCS(=O)(=O)c1ccc(OC)c(Nc2cn(-c3ccc(NC(N)=O)c(-c4cccc5ccccc45)c3)nn2)c1	> 100 µM	–	27.9 µM	–	Not Active
CCS(=O)(=O)c1ccc(OC)c(Nc2cn(-c3cc(-c4ccccc4)nc(-c4ccccc4)n3)nn2)c1	–	Not Active	–	–	–

Second part, led by results:

IC50 ([3]; read-out: IC50)	IC50 ([3]; sf9)	Compound	IC50 [1]	IC50 [2, 4]	IC50 ([2]; huh-7)
6.96 µM	–	CCS(=O)(=O)c1ccc(OC)c(Nc2cn(-c3ccc(O)c(-c4ccccn4)c3)nn2)c1	13.8 µM	17.7 µM	–
> 100 µM	–	CCS(=O)(=O)c1ccc(OC)c(Nc2cn(-c3cccc(-c4cccnc4)c3)nn2)c1	11.8 µM	12.8 µM	–
–	Not Active	CCS(=O)(=O)c1ccc(OC)c(Nc2cn(-c3ccc(O)c(-c4cccnc4)c3)nn2)c1	–	–	–
